A short description of data set [1]: folding enthalpy; higher = less favourable; fluorescence melt of hairpins on a sequencing array, two-state fit. Conditions: sodium 0.088 M. The essentials: (§1)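 Melting temperature and folding enthalpy were obtained by bootstrapped two-state fitting. Fits used Cy3 fluorescence of library hairpins with annealed Cy3 and quencher oligos on a sequenced MiSeq flow cell, imaged in 50 mM Na-HEPES pH 8.0, 25 mM NaCl in 2.5 °C steps up to 60 °C and normalised to pre-quench Cy3 and control constructs. Four replicates were combined by inverse-variance weighting, and fitted temperatures were raised by 9.35 °C to match UV melts.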

Data set [2] is described as follows: melting temperature; fluorescence melt of hairpins on a sequencing array, two-state fit, raised by 9.35 °C to match UV melts. The conditions noted are these: sodium 0.088 M. The essentials:
as §1

As for GTCGAGCGAAAGCTGGAC (((.(((....))).))), in data set [1], the folding enthalpy was -28.9 kcal/mol. Further, the Tm in data set [2] worked out at 56.1 °C.
For GTCGAGCGAAAGCTTGAC (((.(((....))).))) the same measures were -35.4 kcal/mol and 63.9 °C.
Turning to GTCGAGGAAACTCGAC ((((((....)))))), the folding enthalpy in data set [1] is -45.2 kcal/mol. For the same sequence, the Tm in data set [2] worked out at 63.3 °C.
Regarding GTCGAGGCGAAAGCCGAC (((..(((....)))))), in data set [1], the folding enthalpy was -9.98 kcal/mol. In data set [2], the Tm worked out at 51 °C.
As to GTCGAGGGAAACCTCGGC (.(((((....))))).), the folding enthalpy in data set [1] is -35.8 kcal/mol. In addition, the Tm in data set [2] was 57.3 °C.
For GTCGAGGGAAACCTTGAC (((.(((....))).))), the folding enthalpy in data set [1] is -38.5 kcal/mol. For the same sequence, the Tm in data set [2] came out at 48.7 °C.
For GTCGAGGGAAACTTCGAC (((((.(....).))))) the same measures were -42.6 kcal/mol and 49.6 °C.
GTCGAGGGAAACTTCGGC (.(((.(....).))).): the folding enthalpy in data set [1] is -24.6 kcal/mol. Further, in data set [2], the Tm came out at 36.4 °C.
As to GTCGAGTCGAAAGACGAC (((..(((....)))))), in data set [1], the folding enthalpy was -10.7 kcal/mol. Moreover, in data set [2], the Tm is 47 °C.
As for GTCGATCGAAAGATGAC (((.(((....)))))), the folding enthalpy in data set [1] is -26.9 kcal/mol. For the same sequence, in data set [2], the Tm was 43.7 °C.
The like results for GTCGATGGAAACATCAAC ((.((((....)))).)) were, in that order, -17.6 kcal/mol and 34.7 °C.
For GTCGCAACGAAAGTTGAC (((..(((....)))))) the same measures were -12.1 kcal/mol and 29.4 °C.
For GTCGCAGGAAACCGCGAC (((((.(....).))))), the folding enthalpy in data set [1] is -43.1 kcal/mol. For the same sequence, the Tm in data set [2] worked out at 58.9 °C.
The like results for GTCGCAGGAAACTGTGGC (.(.(((....))).).) were, in that order, -29.9 kcal/mol and 42.8 °C.
As to GTCGCCGAAAGGCATGAC ((((((....)))..))), the folding enthalpy in data set [1] was -13.2 kcal/mol. Further, in data set [2], the Tm turned out to be 40.7 °C.
As for GTCGCCGAAAGGCCCGAC ((((((....)))..))), in data set [1], the folding enthalpy is -11.6 kcal/mol. Also, the Tm in data set [2] is 37.4 °C.
For the sequence GTCGCCGAAAGGCCGGAC ((((((....)))..))), the folding enthalpy in data set [1] was -13.1 kcal/mol. For the same sequence, the Tm in data set [2] is 41.6 °C.
Regarding GTCGCCGGAAACAGCGAC (((((.(....).))))), the folding enthalpy in data set [1] was -44.9 kcal/mol. Moreover, in data set [2], the Tm stood at 54.9 °C.
For the sequence GTCGCCGGAAACGGTGAC (((.(((....))).))), the folding enthalpy in data set [1] was -41.5 kcal/mol. Moreover, the Tm in data set [2] worked out at 63.7 °C.
As for GTCGCGGCGAAAGCCGAC (((..(((....)))))), the folding enthalpy in data set [1] was -7.7 kcal/mol. In data set [2], the Tm turned out to be 42.2 °C.
The like results for GTCGCTCGAAAGAGAGAC (((.(((....))).))) were, in that order, -42.9 kcal/mol and 58.4 °C.
For GTCGCTGGAAACAGTGAC (((.(((....))).))) the same measures were -50.4 kcal/mol and 54.9 °C.
For GTCGCTGGAAACGGCGAC (((((.(....).))))) the same measures were -43.8 kcal/mol and 65.7 °C.
GTCGGAGAAATCCGAC ((((((....)))))): the folding enthalpy in data set [1] was -35.7 kcal/mol. Also, in data set [2], the Tm came out at 61.7 °C.
The like results for GTCGGAGGAAACTCCAAC ((.((((....)))).)) were, in that order, -22.7 kcal/mol and 35.5 °C.
For GTCGGCCCGAAAGGGGAC (((..(((....)))))) the same measures were -12.6 kcal/mol and 43.3 °C.
The like results for GTCGGCCGAAAGGCGAC (((.(((....)))))) were, in that order, -21.9 kcal/mol and 67.2 °C.
Consider GTCGGCGAAAGCCGCGAC ((((((....)))..))), for which, in data set [1], the folding enthalpy is -11.6 kcal/mol. Besides, the Tm in data set [2] was found to be 57.7 °C.
The like results for GTCGGCGCGAAAGCGGAC (((..(((....)))))) were, in that order, -13.8 kcal/mol and 45.6 °C.
On to GTCGGGAAACCGAC (((((....))))), for which the folding enthalpy in data set [1] was -24.2 kcal/mol. Also, in data set [2], the Tm amounted to 66 °C.

Source of the values: the array DNA melting data of Ke et al. (doi:10.1101/2024.01.08.574731).
